Experiments:
[1] = molecular target: Mitogen-activated protein kinase 9 (Homo sapiens, UniProt P45984); test: Inhibition of JNK2 Lys2 labeling site in human A-375 cells at 0.5 uM by KiNativ Profiling analysis relative to control; format: cell-based
[2] = molecular target: Tyrosine-protein kinase Lyn (Homo sapiens, UniProt P07948); test: Inhibition of LYN Lys1 labeling site in human A-375 cells at 0.5 uM by KiNativ Profiling analysis relative to control; format: cell-based
[3] = molecular target: Tyrosine-protein kinase ABL2 (Homo sapiens, UniProt P42684); test: Inhibition of ARG (unknown origin) ACT labeling site by KiNativ Profiling analysis
[4] = molecular target: Serine/threonine-protein kinase MARK2 (Homo sapiens) (UniProt Q7KZI7); test: Inhibition of MARK2 Lys2 labeling site harbouring FIVHRDLKAENLLLDADMNIK in human A-375 cells at 5 uM by KiNativ Profiling analysis relative to control; format: cell-based
Serine/threonine-protein kinase MARK2 (Homo sapiens), sequence (Q7KZI7 whole entry): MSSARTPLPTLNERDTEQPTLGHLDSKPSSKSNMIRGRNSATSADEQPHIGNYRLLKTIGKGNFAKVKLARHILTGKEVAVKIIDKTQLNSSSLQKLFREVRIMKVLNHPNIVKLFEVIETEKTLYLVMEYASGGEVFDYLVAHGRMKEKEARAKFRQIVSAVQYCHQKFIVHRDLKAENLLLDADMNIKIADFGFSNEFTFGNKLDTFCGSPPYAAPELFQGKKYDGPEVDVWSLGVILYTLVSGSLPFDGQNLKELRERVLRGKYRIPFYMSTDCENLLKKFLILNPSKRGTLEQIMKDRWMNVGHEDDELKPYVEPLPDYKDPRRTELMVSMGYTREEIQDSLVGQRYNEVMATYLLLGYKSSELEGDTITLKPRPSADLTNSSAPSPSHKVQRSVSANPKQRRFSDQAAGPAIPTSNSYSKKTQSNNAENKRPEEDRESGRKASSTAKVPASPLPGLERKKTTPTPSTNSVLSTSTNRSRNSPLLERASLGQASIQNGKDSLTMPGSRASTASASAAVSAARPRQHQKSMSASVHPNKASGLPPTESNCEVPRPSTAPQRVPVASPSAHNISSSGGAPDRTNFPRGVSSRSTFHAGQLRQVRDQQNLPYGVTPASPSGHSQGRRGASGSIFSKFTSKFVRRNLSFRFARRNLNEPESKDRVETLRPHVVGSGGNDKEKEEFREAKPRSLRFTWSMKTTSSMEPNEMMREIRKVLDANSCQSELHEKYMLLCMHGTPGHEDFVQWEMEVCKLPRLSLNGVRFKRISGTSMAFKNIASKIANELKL

[5] = molecular target: T1, Serine/threonine-protein kinase Nek9 (Homo sapiens) (UniProt Q8TD19); test: Inhibition of NEK9 Lys2 labeling site in human A-375 cells at 5 uM by KiNativ Profiling analysis relative to control; format: cell-based
T1 sequence (whole entry): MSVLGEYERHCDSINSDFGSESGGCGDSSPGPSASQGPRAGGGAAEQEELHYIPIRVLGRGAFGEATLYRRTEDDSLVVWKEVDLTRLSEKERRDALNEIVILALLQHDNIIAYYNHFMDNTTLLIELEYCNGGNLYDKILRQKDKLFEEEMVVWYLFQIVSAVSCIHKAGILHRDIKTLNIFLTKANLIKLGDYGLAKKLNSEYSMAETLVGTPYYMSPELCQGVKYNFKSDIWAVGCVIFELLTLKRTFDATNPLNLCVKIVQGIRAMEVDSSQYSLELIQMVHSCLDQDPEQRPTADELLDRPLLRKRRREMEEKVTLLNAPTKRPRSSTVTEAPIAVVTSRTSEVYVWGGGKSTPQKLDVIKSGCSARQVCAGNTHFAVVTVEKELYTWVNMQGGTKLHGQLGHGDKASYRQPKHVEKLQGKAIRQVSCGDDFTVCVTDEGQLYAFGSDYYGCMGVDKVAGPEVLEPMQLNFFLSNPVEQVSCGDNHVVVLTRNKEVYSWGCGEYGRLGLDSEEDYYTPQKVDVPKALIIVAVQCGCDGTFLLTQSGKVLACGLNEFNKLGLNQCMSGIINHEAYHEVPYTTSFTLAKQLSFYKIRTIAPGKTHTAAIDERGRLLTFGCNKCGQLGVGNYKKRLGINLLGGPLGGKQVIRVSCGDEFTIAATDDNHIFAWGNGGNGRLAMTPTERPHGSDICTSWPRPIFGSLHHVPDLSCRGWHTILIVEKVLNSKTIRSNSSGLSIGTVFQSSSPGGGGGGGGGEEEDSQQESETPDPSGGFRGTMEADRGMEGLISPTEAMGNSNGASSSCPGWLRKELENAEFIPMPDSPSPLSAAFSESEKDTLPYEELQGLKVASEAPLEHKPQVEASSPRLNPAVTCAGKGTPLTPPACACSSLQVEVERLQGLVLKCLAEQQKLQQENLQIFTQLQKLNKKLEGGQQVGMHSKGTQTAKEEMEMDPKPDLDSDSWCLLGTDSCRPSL

[6] = molecular target: Serine/threonine-protein kinase WNK3 (Homo sapiens) (UniProt Q9BYP7); test: Inhibition of Wnk3 Lys2 labeling site in human A-375 cells at 5 uM by KiNativ Profiling analysis relative to control; format: cell-based
Serine/threonine-protein kinase WNK3 (Homo sapiens), sequence (Q9BYP7 whole entry): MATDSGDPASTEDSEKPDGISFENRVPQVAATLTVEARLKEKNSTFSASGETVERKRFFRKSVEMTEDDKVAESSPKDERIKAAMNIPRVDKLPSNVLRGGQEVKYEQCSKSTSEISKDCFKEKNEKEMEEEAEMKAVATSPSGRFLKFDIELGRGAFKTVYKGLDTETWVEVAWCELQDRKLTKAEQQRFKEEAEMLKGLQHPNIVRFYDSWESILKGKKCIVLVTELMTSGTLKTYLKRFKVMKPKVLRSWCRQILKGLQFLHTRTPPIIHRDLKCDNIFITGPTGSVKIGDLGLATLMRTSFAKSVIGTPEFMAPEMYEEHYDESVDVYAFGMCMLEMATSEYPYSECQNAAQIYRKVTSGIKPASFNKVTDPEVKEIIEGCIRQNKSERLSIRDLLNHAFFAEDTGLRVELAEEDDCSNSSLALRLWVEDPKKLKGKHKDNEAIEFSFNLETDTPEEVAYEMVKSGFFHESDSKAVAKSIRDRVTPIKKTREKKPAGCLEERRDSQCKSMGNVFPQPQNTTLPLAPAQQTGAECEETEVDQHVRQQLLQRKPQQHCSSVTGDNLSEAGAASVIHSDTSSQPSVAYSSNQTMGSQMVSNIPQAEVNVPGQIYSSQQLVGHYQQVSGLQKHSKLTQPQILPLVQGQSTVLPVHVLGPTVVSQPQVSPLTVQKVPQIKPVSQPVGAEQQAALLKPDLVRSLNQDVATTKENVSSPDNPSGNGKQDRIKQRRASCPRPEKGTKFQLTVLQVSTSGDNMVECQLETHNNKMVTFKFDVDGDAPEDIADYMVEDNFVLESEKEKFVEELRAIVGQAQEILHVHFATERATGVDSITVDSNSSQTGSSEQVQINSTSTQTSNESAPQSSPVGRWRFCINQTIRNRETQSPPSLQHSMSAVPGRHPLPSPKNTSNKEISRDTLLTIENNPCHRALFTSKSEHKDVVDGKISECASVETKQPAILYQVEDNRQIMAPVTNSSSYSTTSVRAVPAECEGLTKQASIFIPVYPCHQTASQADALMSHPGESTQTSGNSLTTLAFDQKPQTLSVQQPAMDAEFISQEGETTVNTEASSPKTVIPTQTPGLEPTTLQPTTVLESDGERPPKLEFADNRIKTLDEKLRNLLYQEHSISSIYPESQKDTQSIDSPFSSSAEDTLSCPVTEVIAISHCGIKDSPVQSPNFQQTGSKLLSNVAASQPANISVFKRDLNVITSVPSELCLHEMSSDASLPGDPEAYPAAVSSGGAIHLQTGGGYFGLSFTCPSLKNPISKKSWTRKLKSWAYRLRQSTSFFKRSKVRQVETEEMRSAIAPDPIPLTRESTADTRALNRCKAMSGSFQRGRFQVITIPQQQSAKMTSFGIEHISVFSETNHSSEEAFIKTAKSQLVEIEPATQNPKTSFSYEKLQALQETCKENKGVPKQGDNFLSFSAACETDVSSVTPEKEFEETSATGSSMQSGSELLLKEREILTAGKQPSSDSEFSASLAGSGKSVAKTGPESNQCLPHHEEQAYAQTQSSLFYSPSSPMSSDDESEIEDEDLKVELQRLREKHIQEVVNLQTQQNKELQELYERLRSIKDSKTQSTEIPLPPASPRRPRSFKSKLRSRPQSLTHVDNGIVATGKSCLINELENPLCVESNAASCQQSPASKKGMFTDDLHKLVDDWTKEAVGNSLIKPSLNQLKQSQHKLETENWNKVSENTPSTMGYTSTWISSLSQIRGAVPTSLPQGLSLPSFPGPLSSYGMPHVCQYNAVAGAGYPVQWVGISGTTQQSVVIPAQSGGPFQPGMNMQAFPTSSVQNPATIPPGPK

[7] = molecular target: Cyclin-dependent kinase 6 (Homo sapiens) (UniProt Q00534); test: Inhibition of CDK6 Lys2 labeling site in human A-375 cells at 0.5 uM by KiNativ Profiling analysis relative to control; format: cell-based
Cyclin-dependent kinase 6 (Homo sapiens), sequence (Q00534 whole entry): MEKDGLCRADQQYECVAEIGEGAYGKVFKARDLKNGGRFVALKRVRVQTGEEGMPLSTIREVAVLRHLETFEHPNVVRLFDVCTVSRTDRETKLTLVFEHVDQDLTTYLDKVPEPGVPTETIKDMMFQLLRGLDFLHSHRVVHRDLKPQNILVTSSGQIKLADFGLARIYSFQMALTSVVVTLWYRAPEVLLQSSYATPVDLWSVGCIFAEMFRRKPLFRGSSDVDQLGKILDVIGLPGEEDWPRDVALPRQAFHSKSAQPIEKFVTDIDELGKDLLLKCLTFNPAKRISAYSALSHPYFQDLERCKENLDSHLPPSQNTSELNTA
Procedure, shortened: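 Live A375 melanoma cells were treated with compound at 5 or 0.5 μM. The cells were then lysed, and the lysates were labeled with a lysine-reactive ATP or ADP-biotin acyl probe (KiNativ). Inhibition is the compound's protection of each kinase labeling-site peptide from probe labeling, relative to untreated control.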

[8] = molecular target: T2, Mitogen-activated protein kinase kinase kinase 3 (Homo sapiens) (UniProt Q99759); test: Inhibition of MAP3K3 Lys1 labeling site in human A-375 cells at 0.5 uM by KiNativ Profiling analysis relative to control; format: cell-based
T2 sequence (whole entry): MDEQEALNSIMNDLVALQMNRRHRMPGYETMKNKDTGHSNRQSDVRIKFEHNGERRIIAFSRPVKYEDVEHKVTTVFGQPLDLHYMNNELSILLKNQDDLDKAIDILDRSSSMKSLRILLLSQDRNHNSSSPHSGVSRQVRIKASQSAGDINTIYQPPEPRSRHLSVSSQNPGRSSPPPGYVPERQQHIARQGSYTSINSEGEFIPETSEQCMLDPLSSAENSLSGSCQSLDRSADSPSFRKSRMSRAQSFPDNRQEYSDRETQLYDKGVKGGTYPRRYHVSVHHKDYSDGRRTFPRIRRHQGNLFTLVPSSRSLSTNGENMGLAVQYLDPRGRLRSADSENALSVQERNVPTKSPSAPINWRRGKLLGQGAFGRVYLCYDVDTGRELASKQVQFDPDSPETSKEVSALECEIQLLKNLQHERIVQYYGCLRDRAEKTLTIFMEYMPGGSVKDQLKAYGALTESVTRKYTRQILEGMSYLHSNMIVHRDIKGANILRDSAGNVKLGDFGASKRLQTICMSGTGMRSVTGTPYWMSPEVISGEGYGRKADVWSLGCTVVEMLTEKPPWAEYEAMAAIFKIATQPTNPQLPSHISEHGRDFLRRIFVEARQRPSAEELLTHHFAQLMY

[9] = molecular target: Interferon-induced, double-stranded RNA-activated protein kinase (Homo sapiens) (UniProt P19525); test: Inhibition of PKR Lys2 labeling site in human A-375 cells at 0.5 uM by KiNativ Profiling analysis relative to control; format: cell-based
Interferon-induced, double-stranded RNA-activated protein kinase (Homo sapiens), sequence (P19525 whole entry): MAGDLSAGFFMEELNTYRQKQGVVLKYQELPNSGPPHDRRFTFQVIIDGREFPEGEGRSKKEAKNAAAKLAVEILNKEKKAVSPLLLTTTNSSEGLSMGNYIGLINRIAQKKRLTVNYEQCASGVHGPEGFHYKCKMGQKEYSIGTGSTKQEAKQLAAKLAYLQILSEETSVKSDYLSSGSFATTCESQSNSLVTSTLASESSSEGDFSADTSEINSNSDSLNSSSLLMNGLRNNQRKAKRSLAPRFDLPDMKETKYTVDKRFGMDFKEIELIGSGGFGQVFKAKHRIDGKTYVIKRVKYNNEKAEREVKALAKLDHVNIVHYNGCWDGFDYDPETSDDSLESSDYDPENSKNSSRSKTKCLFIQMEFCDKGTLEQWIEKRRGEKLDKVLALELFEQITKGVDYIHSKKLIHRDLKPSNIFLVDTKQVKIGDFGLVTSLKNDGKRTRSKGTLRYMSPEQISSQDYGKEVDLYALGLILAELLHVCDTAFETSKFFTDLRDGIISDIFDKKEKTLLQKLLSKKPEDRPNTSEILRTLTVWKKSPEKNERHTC

[10] = molecular target: Cyclin-dependent kinase 1 (Homo sapiens) (UniProt P06493); test: Inhibition of CDC2 Lys2 labeling site harbouring VLHRDLKPQNLLIDDKGTIK in human A-375 cells at 0.05 uM by KiNativ Profiling analysis relative to control; format: cell-based
Cyclin-dependent kinase 1 (Homo sapiens), sequence (P06493 whole entry, looked up): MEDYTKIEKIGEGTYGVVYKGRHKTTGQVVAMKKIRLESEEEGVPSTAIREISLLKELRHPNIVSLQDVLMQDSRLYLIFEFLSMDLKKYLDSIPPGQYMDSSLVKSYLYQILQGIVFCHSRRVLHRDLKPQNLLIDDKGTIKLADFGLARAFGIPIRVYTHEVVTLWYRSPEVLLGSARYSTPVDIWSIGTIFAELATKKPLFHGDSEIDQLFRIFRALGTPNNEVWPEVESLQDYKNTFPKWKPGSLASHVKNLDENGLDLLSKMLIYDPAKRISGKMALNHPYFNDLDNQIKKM

[11] = molecular target: MAP/microtubule affinity-regulating kinase 3 (Homo sapiens) (UniProt P27448); test: Inhibition of MARK3 Lys1 labeling site in human A-375 cells at 0.05 uM by KiNativ Profiling analysis relative to control; format: cell-based
[12] = molecular target: Serine/threonine-protein kinase 38-like (Homo sapiens) (UniProt Q9Y2H1); test: Inhibition of NDR2 Lys1 labeling site harbouring DTGHIYAMKILR in human A-375 cells at 0.05 uM by KiNativ Profiling analysis relative to control; format: cell-based
[13] = molecular target: Cyclin-dependent kinase 11B (Homo sapiens) (UniProt P21127); test: Inhibition of PITSLRE Lys2 labeling site in human A-375 cells at 0.05 uM by KiNativ Profiling analysis relative to control; format: cell-based
Cyclin-dependent kinase 11B (Homo sapiens), sequence (P21127 whole entry): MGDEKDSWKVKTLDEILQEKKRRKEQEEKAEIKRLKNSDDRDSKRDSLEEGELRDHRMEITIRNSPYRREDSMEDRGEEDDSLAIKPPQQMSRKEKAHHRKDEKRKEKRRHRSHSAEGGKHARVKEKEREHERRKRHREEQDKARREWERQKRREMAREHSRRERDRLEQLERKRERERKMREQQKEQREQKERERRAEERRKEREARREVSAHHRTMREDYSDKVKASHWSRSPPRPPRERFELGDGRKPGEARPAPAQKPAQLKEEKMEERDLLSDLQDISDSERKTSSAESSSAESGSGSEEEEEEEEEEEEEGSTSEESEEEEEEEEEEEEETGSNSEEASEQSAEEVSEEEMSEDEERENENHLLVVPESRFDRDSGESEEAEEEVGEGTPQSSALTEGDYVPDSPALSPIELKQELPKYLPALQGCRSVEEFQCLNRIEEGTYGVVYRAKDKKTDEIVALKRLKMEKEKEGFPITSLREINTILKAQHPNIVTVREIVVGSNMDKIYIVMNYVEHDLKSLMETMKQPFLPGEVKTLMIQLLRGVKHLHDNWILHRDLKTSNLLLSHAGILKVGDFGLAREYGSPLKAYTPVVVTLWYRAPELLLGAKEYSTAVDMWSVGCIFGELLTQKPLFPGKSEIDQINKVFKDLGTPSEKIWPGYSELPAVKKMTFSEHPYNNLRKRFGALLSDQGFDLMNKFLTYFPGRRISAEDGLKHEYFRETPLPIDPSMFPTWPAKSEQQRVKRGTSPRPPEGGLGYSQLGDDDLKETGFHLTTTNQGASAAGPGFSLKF

[14] = molecular target: Protein kinase C beta type (Homo sapiens) (UniProt P05771); test: Inhibition of PKCb Lys2 labeling site in human A-375 cells at 0.05 uM by KiNativ Profiling analysis relative to control; format: cell-based

Tyrosine-protein kinase Lyn, sequence (P07948 2-512 limits assumed): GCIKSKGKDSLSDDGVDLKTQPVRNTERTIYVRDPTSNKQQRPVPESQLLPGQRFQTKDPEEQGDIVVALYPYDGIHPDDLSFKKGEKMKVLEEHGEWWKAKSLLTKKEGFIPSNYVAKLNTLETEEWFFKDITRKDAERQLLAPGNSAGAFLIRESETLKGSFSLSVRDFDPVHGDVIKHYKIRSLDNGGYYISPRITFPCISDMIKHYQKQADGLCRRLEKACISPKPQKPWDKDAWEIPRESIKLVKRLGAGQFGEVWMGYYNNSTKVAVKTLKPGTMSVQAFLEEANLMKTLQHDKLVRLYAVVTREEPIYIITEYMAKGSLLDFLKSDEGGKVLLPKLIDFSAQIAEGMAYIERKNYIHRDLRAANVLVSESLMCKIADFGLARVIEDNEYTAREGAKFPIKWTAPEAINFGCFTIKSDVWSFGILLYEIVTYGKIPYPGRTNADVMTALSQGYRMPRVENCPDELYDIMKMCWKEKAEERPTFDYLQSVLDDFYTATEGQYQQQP

Row | SMILES | inhibition [1] | inhibition [2] | IC50 [3] | inhibition [4] | inhibition [5] | inhibition [6] | inhibition [7] | inhibition [8] | inhibition [9] | inhibition [10] | inhibition [11] | inhibition [12] | inhibition [13] | inhibition [14]
1 | CCN1CCN(Cc2ccc(NC(=O)c3ccc(C)c(Oc4ccnc5[nH]ccc45)c3)cc2C(F)(F)F)CC1 | 73.7% | 90.5% | 75.2 nM | 12.9% | 3.2% | -5.5% | 3.9% | 42% | -5.5% | -2.9% | -4.5% | 5.4% | -4.6% | 45.3%
2 | CCN1CCN(Cc2ccc(NC(=O)c3ccc(C)c(/C=C/c4cnc5[nH]ccc5c4OC)c3)cc2C(F)(F)F)CC1 | 40.6% | > 95% | 51.5 nM | 24.6% | 14.7% | 14.3% | 11.4% | 33.4% | -9.6% | 6.4% | 16% | -0.9% | -3.9% | 58%

Source: ChEMBL document CHEMBL5696442, “Discovery of type II inhibitors of TGFβ-activated kinase 1 (TAK1) and mitogen-activated protein kinase kinase kinase kinase 2 (MAP4K2)” (J Med Chem, 2015)
